Results published in ChEMBL document CHEMBL1126556, “Novel antiasthmatic agents with dual activities of thromboxane A2 synthetase inhibition and bronchodilation. 1. 2-[2-(1-Imidazolyl)alkyl]-1(2H)-phthalazinones” (J Med Chem, 1993).

How the values were obtained:
[1] = system: Thromboxane-A synthase (Oryctolagus cuniculus); test: Tested for inhibition of thromboxane A2 (TXA2) production in rabbit by in vitro assay at 1 uM
Cavia porcellus [2] = organism: Cavia porcellus; test: Tested in vitro for bronchodilatory activity by spontaneous tone inhibition in guinea pig tracheal strips; assay type: functional; conditions: Trachea
Cavia porcellus [3] = test: In vivo inhibitory effect on airway constriction induced by histamine 2-5 micro g/kg iv at 1 min after 10 mg/kg intravenous dose in anesthetized guinea pigs; assay type: functional
In short: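 Male Dunkin-Hartley guinea pigs, anesthetized with pentobarbital 35 mg/kg ip, cannulated at jugular vein and trachea, ventilated at 10 mL/kg and 60 strokes/min. Insufflation pressure recorded continuously by transducer. Histamine given iv every 10 min until the constriction was reproducible. Compound 10 mg/kg iv given 1 min before the next challenge. Result is mean % inhibition against control response, from ≥3 experiments.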

[4] = target: T1, Thromboxane-A synthase (Rattus norvegicus) (UniProt P49430); test: Tested for inhibition of thromboxane A2 (TXA2) production in rat serum by ex vivo assay after peroral dose of 30 mg/kg; assay type: functional, organism-based; set-up: dose 30 mg/kg
T1 sequence (whole entry): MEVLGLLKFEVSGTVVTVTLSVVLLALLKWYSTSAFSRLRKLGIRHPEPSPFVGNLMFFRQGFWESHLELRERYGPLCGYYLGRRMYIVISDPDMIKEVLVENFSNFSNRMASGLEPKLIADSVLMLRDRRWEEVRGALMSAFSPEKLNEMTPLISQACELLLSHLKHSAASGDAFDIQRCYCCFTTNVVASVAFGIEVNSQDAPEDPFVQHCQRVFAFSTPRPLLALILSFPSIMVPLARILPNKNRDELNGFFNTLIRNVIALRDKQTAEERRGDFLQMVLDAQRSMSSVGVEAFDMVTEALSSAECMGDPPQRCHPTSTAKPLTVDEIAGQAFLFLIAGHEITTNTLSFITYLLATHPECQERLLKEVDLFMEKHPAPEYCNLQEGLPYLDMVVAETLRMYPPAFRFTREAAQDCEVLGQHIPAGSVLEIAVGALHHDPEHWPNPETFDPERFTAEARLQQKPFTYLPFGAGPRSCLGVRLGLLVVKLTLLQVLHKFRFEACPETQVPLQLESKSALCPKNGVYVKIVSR
In short: (§1)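 Male SD rats (240–260 g), fasted 20 h, dosed orally in 0.5% carboxymethylcellulose or given vehicle. After 1 h under ether, 2 mL cardiac blood was drawn and clotted 90 min at 37 °C. Serum was EtOH-deproteinized and stored at -20 °C. TXB₂ measured by radioimmunoassay. % inhibition calculated against each vehicle control group.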

[5] = Partition coefficient (logP); assay type: physicochemical; conditions: octanol/water
Rattus norvegicus = test: Tested for inhibition of TXA2 production in rat serum by ex vivo assay after peroral dose of 3 mg/kg; assay type: functional; conditions: route oral
In short: as §1

Row | SMILES | inhibition [1] [%] | IC50 (Cavia porcellus [2]) [µM] | inhibition [4] [%] | logP [5] | inhibition in vivo at 10 mg/kg (Cavia porcellus [3]) [%] | inhibition in vivo at 3 mg/kg (Rattus norvegicus) [%]
1 | CCOC(=O)c1ccccc1-c1nn(CCn2ccnc2)c(=O)c2ccccc12 | 64 | 60.3 |  |  | 60 | 
2 | CCOC(=O)c1ccc(-c2nn(CCn3ccnc3)c(=O)c3ccccc23)s1 | 62 | 13.2 |  |  | 92 | 
3 | CC(C)Cc1nn(CCn2ccnc2)c(=O)c2ccccc12 | 14 | 12 | 21 | 2 |  | 
4 | Cc1nn(CCn2ccnc2)c(=O)c2ccccc12 | 10 | > 100 |  | 0.538 |  | 
5 | O=c1c2ccccc2c(Cc2ccccc2)nn1CCn1ccnc1 | 45 | 10.7 | -5 |  | 98 | 
6 | O=C(O)c1ccc(-c2nn(CCn3ccnc3)c(=O)c3ccccc23)s1 |  | 34.7 |  |  | 5 | 
7 | Cn1c(=O)c2[nH]cnc2n(C)c1=O [AMINOPHYLLINE] |  | 46.8 | 0 |  | 86 | 
8 | CCc1ccsc1-c1nn(CCn2ccnc2)c(=O)c2ccccc12 | 68 | 18.6 | 46 |  | 84 | 
9 | O=C(O)c1ccc(-c2nn(CCn3ccnc3)c(=O)c3ccccc23)cc1 | 24 | 64.6 |  |  | 21 | 
10 | O=c1c2ccccc2c(-c2ccccc2)nn1CCCCCn1ccnc1 | 69 | 23.4 |  |  |  | 
11 | O=c1c2ccccc2c(-c2ccccc2)nn1CCCn1ccnc1 | 57 | 11 |  |  |  | 
12 | O=C(O)c1cccc(-c2nn(CCn3ccnc3)c(=O)c3ccccc23)c1 | 10 | > 100 |  |  | 33 | 
13 | CCOC(=O)c1ccc(-c2nn(CCn3ccnc3)c(=O)c3ccccc23)cc1 | 60 | 10 |  |  | 92 | 
14 | O=c1c2ccccc2c(-c2cccnc2)nn1CCn1ccnc1 |  | 26.9 | 90 | 0.66 | 97 | 63
15 | O=c1c2ccccc2c(-c2ccco2)nn1CCn1ccnc1 | 27 | 42.7 |  | 1.52 |  | 
16 | O=C(O)/C=C/c1ccc(Cn2ccnc2)cc1 [OZAGREL] |  | > 1000 |  |  | 0 | 
17 | O=c1c2ccccc2c(-c2ccc(F)cc2)nn1CCn1ccnc1 | 33 | 15.8 | 46 |  | 100 | 
18 | O=c1c2ccccc2c(-c2ccccn2)nn1CCn1ccnc1 | 20 | 42.7 | 41 | 0.87 | 30 | 
19 | O=c1c2ccccc2c(-c2ccc(C(F)(F)F)cc2)nn1CCn1ccnc1 | 40 | 11.2 |  |  |  | 
20 | CC(=O)c1ccc(-c2nn(CCn3ccnc3)c(=O)c3ccccc23)s1 | 80 | 15.1 | 5 | 1.51 | 94 | 
21 | COc1ccc(-c2nn(CCn3ccnc3)c(=O)c3ccccc23)cc1 | 74 | 25.1 | 50 | 2.06 | 0 | 
22 | O=c1c2ccccc2c(-c2ccccc2)nn1CCCCCCn1ccnc1 | 79 | 9.77 |  |  |  | 
23 | O=c1c2ccccc2c(-c2ccncc2)nn1CCn1ccnc1 | 27 | 24 | 47 | 0.66 | 100 | 
24 | O=c1c2ccccc2c(-c2ccccc2)nn1CCCCCCCCn1ccnc1 | 63 | 8.13 |  |  |  | 
25 | O=c1c2ccccc2c(-c2ccccc2)nn1CCCCn1ccnc1 | 65 | 17.4 |  |  |  | 
26 | O=C(O)c1ccccc1-c1nn(CCn2ccnc2)c(=O)c2ccccc12 | 14 | 49 |  |  | 94 | 

Compounds with a lower IC50 (Cavia porcellus [2]), results first:

Row | inhibition [1] [%] | IC50 (Cavia porcellus [2]) [µM] | inhibition [4] [%] | logP [5] | SMILES | inhibition in vivo at 10 mg/kg (Cavia porcellus [3]) [%] | inhibition in vivo at 3 mg/kg (Rattus norvegicus) [%]
27 | 79 | 7.76 | 55 | 3.17 | CCc1ccc(-c2nn(CCn3ccnc3)c(=O)c3ccccc23)cc1 | 8 | 
28 | 29 | 7.59 | 35 |  | O=c1c2ccccc2c(Cc2cccs2)nn1CCn1ccnc1 | 100 | 
29 | 53 | 6.61 | 0 |  | Cc1ccc(-c2nn(CCn3ccnc3)c(=O)c3ccccc23)s1 | 26 | 
30 | 27 | 6.46 | 32 |  | COc1ccc(-c2nn(CCn3ccnc3)c(=O)c3ccccc23)cc1OC | 90 | 
31 | 38 | 5.89 |  | 2.63 | O=c1c2ccccc2c(C2CCCC2)nn1CCn1ccnc1 | 98 | 
32 | 49 | 5.62 | 40 |  | O=c1c2ccccc2c(Cc2ccc(Cl)cc2)nn1CCn1ccnc1 | 100 | 
33 | 54 | 5.62 | 68 |  | CCOc1ccc(-c2nn(CCn3ccnc3)c(=O)c3ccccc23)cc1 | 87 | 
34 | 64 | 5.37 | 52 |  | CC(C)c1ccc(-c2nn(CCn3ccnc3)c(=O)c3ccccc23)cc1 | 68 | 
35 | 76 | 5.13 | 0 |  | Cc1ccc(-c2nn(CCn3ccnc3)c(=O)c3ccccc23)cc1 | 94 | 
36 | 83 | 4.47 | 67 | 2.7 | CSc1ccc(-c2nn(CCn3ccnc3)c(=O)c3ccccc23)cc1 | 73 | 
37 | 88 | 4.27 |  | 1.94 | COc1ccc(-c2nn(CCn3ccnc3)c(=O)c3ccccc23)s1 |  | 
38 | 63 | 3.89 | 60 |  | COc1ccc(-c2nn(CCn3ccnc3)c(=O)c3ccccc23)cc1F | 54 | 
39 | 22 | 3.55 | 47 | 1.99 | O=c1c2ccccc2c(-c2cccs2)nn1CCn1ccnc1 | 84 | 
40 | 55 | 2.34 | 0 |  | CCOC(=O)c1cccc(-c2nn(CCn3ccnc3)c(=O)c3ccccc23)c1 | 90 | 
41 | 63 | 2.04 | 40 |  | O=c1c2ccccc2c(-c2ccc(Cl)cc2)nn1CCn1ccnc1 | 71 | 
42 | 67 | 1.78 | 52 | 3.02 | CCc1ccc(-c2nn(CCn3ccnc3)c(=O)c3ccccc23)s1 | 96 | 
43 | 47 | 1.45 | 15 |  | O=c1c2ccccc2c(-c2ccc(Cl)s2)nn1CCn1ccnc1 | 96 | 
44 | 41 | 1.32 | 0 | 2.14 | O=c1c2ccccc2c(-c2ccccc2)nn1CCn1ccnc1 | 88 | 
45 | 49 | 1 | 37 |  | O=c1c2ccccc2c(-c2cccc(C(F)(F)F)c2)nn1CCn1ccnc1 | 42 | 
46 | 32 | 0.676 | 28 | 3.19 | O=c1c2ccccc2c(C2CCCCC2)nn1CCn1ccnc1 | 71 | 
